The target in data set [1] is Cytochrome P450 3A4 (Homo sapiens, UniProt P08684). The data set can be described thus: Inhibition of CYP3A4 in human liver microsomes in presence of NADPH by LC-MS/MS method. Type of data set: ADME, Microsome. Background: Liver microsomes are a subcellular fraction often used to study metabolism.
Data set [2] addresses T1, Histone deacetylase 7 (Homo sapiens, UniProt Q8WUI4).
T1 sequence (Q8WUI4 whole entry): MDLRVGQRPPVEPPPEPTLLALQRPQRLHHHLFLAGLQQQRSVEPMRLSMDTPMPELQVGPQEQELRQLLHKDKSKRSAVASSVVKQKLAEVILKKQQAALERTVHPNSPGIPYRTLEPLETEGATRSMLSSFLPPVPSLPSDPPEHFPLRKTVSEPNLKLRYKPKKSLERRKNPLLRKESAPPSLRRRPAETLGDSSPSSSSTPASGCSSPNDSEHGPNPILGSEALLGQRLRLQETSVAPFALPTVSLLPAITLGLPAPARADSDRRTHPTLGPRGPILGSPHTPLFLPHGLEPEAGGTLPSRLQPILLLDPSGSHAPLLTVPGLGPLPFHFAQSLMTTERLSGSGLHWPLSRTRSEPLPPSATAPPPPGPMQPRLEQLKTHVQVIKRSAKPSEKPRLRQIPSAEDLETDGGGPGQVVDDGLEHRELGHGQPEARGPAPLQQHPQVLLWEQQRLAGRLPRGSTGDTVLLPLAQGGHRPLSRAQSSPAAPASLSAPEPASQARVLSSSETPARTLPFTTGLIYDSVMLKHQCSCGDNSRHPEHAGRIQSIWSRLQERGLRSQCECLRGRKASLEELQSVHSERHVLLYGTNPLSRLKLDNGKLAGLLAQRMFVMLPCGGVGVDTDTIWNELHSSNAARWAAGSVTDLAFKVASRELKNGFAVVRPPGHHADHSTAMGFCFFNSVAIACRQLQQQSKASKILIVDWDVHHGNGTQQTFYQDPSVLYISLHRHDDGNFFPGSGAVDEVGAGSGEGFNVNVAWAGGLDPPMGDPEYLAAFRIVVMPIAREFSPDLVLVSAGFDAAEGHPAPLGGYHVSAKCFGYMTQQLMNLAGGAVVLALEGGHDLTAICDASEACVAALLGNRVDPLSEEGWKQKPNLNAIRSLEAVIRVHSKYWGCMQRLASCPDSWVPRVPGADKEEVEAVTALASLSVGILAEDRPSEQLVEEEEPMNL
The data set can be described thus: Inhibition of HDAC7 using p53 (379 to 382 residues) based fluorogenic peptide substrate.

The nature of data set [3]: Oral bioavailability in BALB/C mouse at 10 mg/kg by LC-MS/MS method. Type of data set: ADME, organism-based. The conditions noted are these: BALB/C, in vivo. The essentials: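 Bioavailability from single-dose iv (2 mg/kg, 5% DMSO/40% PEG400/55% saline) and oral gavage (10 mg/kg, 0.445% microcrystalline cellulose microsuspension) studies in BALB/C nude mice (N = 16 per arm); plasma at eight (po) or nine (iv) time points, LC-MS/MS, noncompartmental analysis.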

The nature of data set [4]: Clearance in BALB/C mouse at 10 mg/kg, po or 2 mg/kg, iv by LC-MS/MS method. Type of data set: ADME, organism-based. As to conditions: in vivo. The essentials:
(§1)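 Female-unspecified BALB/C nude mice (15−20 g, N = 16 per arm); iv bolus 2 mg/kg in 5% DMSO/40% PEG400/55% saline and/or oral gavage 10 mg/kg as 0.445% microcrystalline cellulose microsuspension. Blood sampled at nine (iv) or eight (po) time points into sodium heparin tubes; plasma by LC-MS/MS; noncompartmental analysis.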

In data set [5] the target is T2, Histone deacetylase 8 (Homo sapiens, UniProt Q9BY41).
T2 sequence (Q9BY41 whole entry): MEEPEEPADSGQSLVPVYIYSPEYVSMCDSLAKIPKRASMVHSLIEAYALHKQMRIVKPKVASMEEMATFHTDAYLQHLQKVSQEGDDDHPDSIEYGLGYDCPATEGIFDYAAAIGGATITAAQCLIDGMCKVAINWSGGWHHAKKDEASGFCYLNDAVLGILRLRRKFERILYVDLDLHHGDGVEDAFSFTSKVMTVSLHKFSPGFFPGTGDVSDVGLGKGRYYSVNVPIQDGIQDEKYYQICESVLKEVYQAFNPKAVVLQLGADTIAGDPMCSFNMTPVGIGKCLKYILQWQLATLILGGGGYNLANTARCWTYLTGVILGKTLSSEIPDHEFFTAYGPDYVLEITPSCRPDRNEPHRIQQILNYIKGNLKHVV
As to the kind of experiment: Inhibition of HDAC8 using p53 (379 to 382 residues) based fluorogenic peptide substrate.

Data set [6] in a line: Cmax in BALB/C mouse at 10 mg/kg, po or 2 mg/kg, iv by LC-MS/MS method. Type of data set: ADME, organism-based. As to conditions: BALB/C, in vivo. The essentials:
as §1

Data set [7] addresses Cytochrome P450 2C9 (Homo sapiens, UniProt P11712). As to the kind of experiment: Inhibition of CYP2C9 in human liver microsomes in presence of NADPH by LC-MS/MS method. The format is ADME, Microsome.
Data set [8] addresses Histone deacetylase 3 (Homo sapiens, UniProt O15379). The data set can be described thus: Inhibition of HDAC3 using p53 (379 to 382 residues) based fluorogenic peptide substrate.
Data set [9] can be described thus: Tmax in BALB/C mouse at 10 mg/kg, po or 2 mg/kg, iv by LC-MS/MS method. As to conditions: BALB/C, in vivo. The format is ADME, organism-based. The essentials: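 Single-dose PK: iv bolus 2 mg/kg in 5% DMSO/40% PEG400/55% saline and/or oral gavage 10 mg/kg as 0.445% microcrystalline cellulose microsuspension; BALB/C nude mice (15−20 g, N = 16 per arm) or male Sprague−Dawley rats (250 ± 20 g, N = 3). Blood at eight (po) or nine (iv) time points into sodium heparin, plasma by LC-MS/MS, noncompartmental analysis.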

Data set [10] deals with T3, Cytochrome P450 1A2 (Homo sapiens, UniProt P05177).
T3 sequence (P05177 whole entry): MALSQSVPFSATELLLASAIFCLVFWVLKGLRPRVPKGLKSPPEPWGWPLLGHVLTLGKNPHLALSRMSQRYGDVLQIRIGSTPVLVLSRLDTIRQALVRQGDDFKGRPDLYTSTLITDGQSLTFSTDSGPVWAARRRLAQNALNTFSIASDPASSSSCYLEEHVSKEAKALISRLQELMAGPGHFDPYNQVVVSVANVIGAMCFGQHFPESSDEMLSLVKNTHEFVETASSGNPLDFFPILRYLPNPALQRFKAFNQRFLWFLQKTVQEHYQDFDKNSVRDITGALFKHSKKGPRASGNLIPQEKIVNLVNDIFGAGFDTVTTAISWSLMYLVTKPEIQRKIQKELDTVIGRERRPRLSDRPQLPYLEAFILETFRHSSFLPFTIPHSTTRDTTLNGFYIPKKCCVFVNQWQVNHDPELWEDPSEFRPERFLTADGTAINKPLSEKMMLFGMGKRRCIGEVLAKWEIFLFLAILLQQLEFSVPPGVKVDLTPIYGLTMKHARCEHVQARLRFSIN
As to the kind of experiment: Inhibition of CYP1A2 in human liver microsomes in presence of NADPH by LC-MS/MS method. The format is ADME, Microsome.

SMILES strings stand for the structures.

Sequence of Cytochrome P450 3A4 (P08684 whole entry): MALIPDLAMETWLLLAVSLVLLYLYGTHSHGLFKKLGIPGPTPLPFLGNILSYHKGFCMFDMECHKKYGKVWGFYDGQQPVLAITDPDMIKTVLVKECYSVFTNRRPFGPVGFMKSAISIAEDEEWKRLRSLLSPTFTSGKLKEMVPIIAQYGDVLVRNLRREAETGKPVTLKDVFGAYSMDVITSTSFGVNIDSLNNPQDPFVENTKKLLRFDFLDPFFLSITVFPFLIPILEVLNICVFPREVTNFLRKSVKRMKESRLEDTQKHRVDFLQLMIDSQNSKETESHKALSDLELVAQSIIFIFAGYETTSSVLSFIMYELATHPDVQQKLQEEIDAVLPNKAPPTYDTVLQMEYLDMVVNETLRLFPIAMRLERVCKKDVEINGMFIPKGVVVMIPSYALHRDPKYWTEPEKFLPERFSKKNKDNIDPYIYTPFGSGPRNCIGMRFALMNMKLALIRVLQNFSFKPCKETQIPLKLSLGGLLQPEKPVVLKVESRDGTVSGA
Sequence of Cytochrome P450 2C9 (P11712 whole entry, the tested form may be a part): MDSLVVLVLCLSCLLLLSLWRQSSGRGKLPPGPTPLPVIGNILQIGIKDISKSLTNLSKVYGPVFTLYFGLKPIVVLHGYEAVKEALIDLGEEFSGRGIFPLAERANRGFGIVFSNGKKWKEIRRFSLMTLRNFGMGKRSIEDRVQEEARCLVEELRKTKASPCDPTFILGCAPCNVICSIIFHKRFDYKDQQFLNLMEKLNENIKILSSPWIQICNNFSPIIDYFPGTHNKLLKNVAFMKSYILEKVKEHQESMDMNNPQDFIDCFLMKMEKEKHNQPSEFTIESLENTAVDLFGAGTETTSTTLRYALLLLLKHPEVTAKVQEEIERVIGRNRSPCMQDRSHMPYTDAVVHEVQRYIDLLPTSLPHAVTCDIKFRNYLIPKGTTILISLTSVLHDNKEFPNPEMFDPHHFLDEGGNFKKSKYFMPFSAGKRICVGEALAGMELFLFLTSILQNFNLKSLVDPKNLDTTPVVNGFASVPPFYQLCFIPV
Sequence of Histone deacetylase 3 (O15379 whole entry, the tested form may be a part): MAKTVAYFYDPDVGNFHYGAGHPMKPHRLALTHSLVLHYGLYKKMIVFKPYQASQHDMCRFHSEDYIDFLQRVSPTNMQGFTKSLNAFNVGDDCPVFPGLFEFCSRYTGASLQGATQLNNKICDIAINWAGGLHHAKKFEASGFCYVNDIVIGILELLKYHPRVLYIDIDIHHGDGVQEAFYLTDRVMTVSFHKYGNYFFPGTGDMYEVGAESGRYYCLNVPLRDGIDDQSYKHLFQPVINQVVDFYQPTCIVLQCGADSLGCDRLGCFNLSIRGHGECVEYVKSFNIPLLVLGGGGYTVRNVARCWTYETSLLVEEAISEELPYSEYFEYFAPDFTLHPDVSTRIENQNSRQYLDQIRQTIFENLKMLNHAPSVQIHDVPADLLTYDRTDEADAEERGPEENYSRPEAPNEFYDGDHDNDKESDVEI

As a reminder, the IC50 is the midpoint of a concentration-inhibition curve. For orientation: bioavailability means the share of a dose that reaches the circulation, judged against a reference dose that is usually intravenous. A lower bioavailability goes with poor availability. Usually Cmax stands for the peak of the concentration-time curve. One may read the Tmax as the time at which the peak concentration occurs. Consider `CN1C[C@H](C(=O)Nc2ccc(Cl)cc2)[C@@H](c2ccc(/C=C/C(=O)Nc3ccccc3N)cc2F)C1` (racemic), for which the IC50 in data set [1] is 4 µM; in [2], more than 30 µM; in data set [5], more than 30 µM; in data set [7] it was 13 µM; in [8], 0.23 µM; in [10], 28 µM. Further, the bioavailability in [3] was determined as 49%. In addition, the clearance in data set [4] was 23 mL/min/kg. For the same molecule, in [6], the Cmax is 828 ng/mL. In data set [9], the time to peak (Tmax) worked out at 2 h.

`CN1C[C@@H](C(=O)Nc2ccc(Cl)cc2)[C@H](c2ccc(/C=C/C(=O)Nc3ccccc3N)cc2)C1`: the IC50 in data set [1] is 21 µM; in data set [2], more than 30 µM; in [5], more than 30 µM; in data set [7], 23 µM; in data set [8], 0.2 µM; in data set [10], 50 µM. Further, the bioavailability in [3] stood at 89%. Further, the clearance in [4] stood at 58 mL/min/kg. In addition, in [6], the highest concentration (Cmax) is 450 ng/mL. Also, in [9], the Tmax is 1 h.

`CN1C[C@H](C(=O)Nc2ccc(Cl)cc2)[C@@H](c2ccc(/C=C/C(=O)Nc3ccccc3N)cc2)C1`: the IC50 in data set [1] is 14 µM; in data set [2], more than 30 µM; in [5], more than 30 µM; in data set [7], 29 µM; in data set [8], 0.23 µM; in [10], 42 µM.

For the origin of these results see ChEMBL document CHEMBL2177000, “Pharmacokinetic optimization of class-selective histone deacetylase inhibitors and identification of associated candidate predictive biomarkers of hepatocellular carcinoma tumor response” (J Med Chem, 2012).
